Tests used:
[1] = Antiplatelet activity in rabbit platelet rich plasma assessed as inhibition rate of ADP-induced platelet aggregation at 50 uM after 5 mins by aggregometry; assay type: functional; conditions: Oryctolagus cuniculus
In short: (§1)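 Rabbit platelet-rich plasma obtained by centrifuging blood at 1000 rpm for 5 min. Platelet-poor plasma (3000 rpm, 15 min) served as the reference. Platelets were adjusted to 3×10¹¹/L. PRP was mixed with compound at final levels 400, 200, 100 or 50 and incubated at 37 °C for 5 min before aggregation was read. IC50 was derived by linear regression.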

ECV-304 [2] = assay: Protection against H2O2-induced toxicity in human ECV304 cells assessed as proliferation rate at 50 uM pretreated for 24 hrs before H2O2 challenge measured after 12 hrs by MTT assay; assay type: functional; conditions: read-out: Activity
In short: (§2)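 ECV-304 cells were seeded at 6×10³/well and grown to confluence. Cells were pretreated 24 h with compound in DMSO (final ≤0.05%), then given H2O2 (150) for 12 h at 37 °C, 5% CO2. MTT (5 mg/mL) was added for 4 h, formazan dissolved in DMSO, and A570 read. Proliferation rate = [OD(compd)−OD(H2O2)]/[OD(control)−OD(H2O2)]×100%. EC50 was calculated from proliferation rates by formula.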

ECV-304 [3] = assay: Protection against H2O2-induced toxicity in human ECV304 cells assessed as proliferation rate pretreated for 24 hrs before H2O2 challenge measured after 12 hrs by MTT assay; assay type: functional, cell-based; in short: as §2
[4] = Antiplatelet activity in rabbit platelet rich plasma assessed as inhibition rate of ADP-induced platelet aggregation at 100 uM after 5 mins by aggregometry; assay type: functional; conditions: Oryctolagus cuniculus; in short: as §1
ECV-304 [5] = assay: Protection against H2O2-induced toxicity in human ECV304 cells assessed as proliferation rate at 100 uM pretreated for 24 hrs before H2O2 challenge measured after 12 hrs by MTT assay; assay type: functional; conditions: read-out: Activity; in short: as §2
[6] = Antiplatelet activity in rabbit platelet rich plasma assessed as inhibition of ADP-induced platelet aggregation after 5 mins by aggregometry; assay type: functional; conditions: Oryctolagus cuniculus; in short: as §1
[7] = Antiplatelet activity in rabbit platelet rich plasma assessed as inhibition rate of ADP-induced platelet aggregation at 200 uM after 5 mins by aggregometry; assay type: functional; conditions: Oryctolagus cuniculus; in short: as §1
ECV-304 [8] = assay: Protection against H2O2-induced toxicity in human ECV304 cells assessed as proliferation rate at 25 uM pretreated for 24 hrs before H2O2 challenge measured after 12 hrs by MTT assay; assay type: functional; conditions: read-out: Activity; in short: as §2
ECV-304 [9] = assay: Protection against H2O2-induced toxicity in human ECV304 cells assessed as proliferation rate at 12.5 uM pretreated for 24 hrs before H2O2 challenge measured after 12 hrs by MTT assay; assay type: functional; conditions: read-out: Activity; in short: as §2
[10] = Antiplatelet activity in rabbit platelet rich plasma assessed as inhibition rate of ADP-induced platelet aggregation at 400 uM after 5 mins by aggregometry; assay type: functional; conditions: Oryctolagus cuniculus; in short: as §1

| SMILES | inhibition at 50 µM [1] [%] | growth at 50 µM (ECV-304 [2]) [%] | EC50 (ECV-304 [3]) [mM] | inhibition at 100 µM [4] [%] | growth at 100 µM (ECV-304 [5]) [%] | IC50 [6] [µM] | inhibition at 200 µM [7] [%] | growth at 25 µM (ECV-304 [8]) [%] | growth at 12.5 µM (ECV-304 [9]) [%] | inhibition at 400 µM [10] [%] |
| --- | --- | --- | --- | --- | --- | --- | --- | --- | --- | --- |
| COc1cc(/C=C/C(=O)O)cc(OC)c1OCc1nc(C)c(C)nc1C | 33 | -95.9 | 3.53 | 41 | -132 | 182 | 47.3 | -33.8 | -74.6 | 64.3 |
| CCOC(=O)/C=C/c1ccc(OCc2nc(C)c(C)nc2C)c(O)c1 | 13.9 | 10.3 | 0.139 | 23 | 37.3 | 1380 | 25.7 | -8.45 | -18.7 | 41.8 |
| CCOC(=O)/C=C/c1ccc(OCc2nc(C)c(C)nc2C)c(OC)c1 | 26.2 | 50.9 | 0.109 | 36.9 | 70.2 | 449 | 40.2 | 43.5 | 29.5 | 49.5 |
| CCOC(=O)/C=C/c1cc(OC)c(OCc2nc(C)c(C)nc2C)c(OC)c1 | 31 | -94.2 | 2.31 | 35 | -180 | 631 | 38.5 | -81.9 | -31.1 | 48.1 |
| CCOC(=O)/C=C/c1cccc(OCc2nc(C)c(C)nc2C)c1 | 14.5 | 278 | 4.33 | 29.4 |  | 628 | 34.8 | -180 | -1.52 | 43 |
| CCOC(=O)/C=C/c1ccccc1OCc1nc(C)c(C)nc1C | 16.4 | 327 | 1.54 | 30.1 |  | 502 | 33.4 | -109 | -1.24 | 48.1 |
| CCOC(=O)/C=C/c1cccc(OC)c1OCc1nc(C)c(C)nc1C | 6.97 | 16.6 | 3.04 | 10.5 |  | > 2000 | 12.5 | 58.7 | -92.5 | 28.1 |
| CCOC(=O)/C=C/c1cc(Cl)ccc1OCc1nc(C)c(C)nc1C | 7.66 | -186 | 16.9 | 11.3 |  | > 2000 | 14.5 | -94.4 | -0.46 | 18.7 |
| CCOC(=O)/C=C/c1cc(Br)cc(Br)c1OCc1nc(C)c(C)nc1C | 9.8 | 73.9 | 1.59 | 13.5 |  | > 2000 | 15.8 | -6.88 | -25.7 | 16.1 |
| CCOC(=O)/C=C/c1cc(Br)c(OCc2nc(C)c(C)nc2C)c(Br)c1 | 6.77 | 66.1 | 1.97 | 10.7 |  | > 2000 | 16.3 | 57 | -130 | 20.7 |
| Cc1nc(C)c(COc2ccc(/C=C/C(=O)O)cc2O)nc1C | 3.46 | 157 | 0.046 | 11.8 | 170 | 176 | 60 | 131 | 15.3 | 87 |
| COc1cc(/C=C/C(=O)O)ccc1OCc1nc(C)c(C)nc1C | 17.5 | -17.8 | 0.295 | 47 | -19.6 | 157 | 51.9 | -22.4 | -12.5 | 73.2 |
| Cc1nc(C)c(COc2ccccc2/C=C/C(=O)O)nc1C | 46.1 | 237 | 0.499 | 62.3 | -34.6 | 54 | 70.2 | 370 | 183 | 76.8 |
| COc1cccc(/C=C/C(=O)O)c1OCc1nc(C)c(C)nc1C | 8.97 | 50.3 | 3.59 | 26.1 |  | 522 | 28.4 | -0.71 | -164 | 47.6 |
| Cc1nc(C)c(COc2ccc(Cl)cc2/C=C/C(=O)O)nc1C | 24.7 | -153 | 9.3 | 38.4 |  | 1050 | 45.6 | -44 | -98.3 | 67 |
| Cc1nc(C)c(COc2c(Br)cc(Br)cc2/C=C/C(=O)O)nc1C | 18.1 | 48.5 | 0.155 | 20 | -24.8 | 1310 | 33.1 | 4.21 | -22.3 | 37.4 |
| Cc1nc(C)c(COc2c(Br)cc(/C=C/C(=O)O)cc2Br)nc1C | 5.3 | -113 | 3.28 | 62.8 | -85.8 | 1290 | 38.6 | -104 | -83.8 | 55.4 |
| Cc1nc(C)c(C)nc1C [LIGUSTRAZINE] |  | 22.1 | 0.6 |  | 42.8 |  |  | 12.7 | 10.4 |  |
| O=C(O)/C=C/c1ccc(Cn2ccnc2)cc1 [OZAGREL] | 23.3 |  |  | 27.3 |  | 360 | 45.4 |  |  | 55.3 |

Reference: ChEMBL document CHEMBL1909548, “Ligustrazine derivatives. Part 5: design, synthesis and biological evaluation of novel ligustrazinyloxy-cinnamic acid derivatives as potent cardiovascular agents” (Eur J Med Chem, 2011)
